TNF necrop inh: inhibitors of TNF-alpha triggered necroptosis, primary screen, cell-based, Jurkat FADD-/-, single concentration | Jurkat FADD-/- TNF necroptosis rescue, ATP luminescence, 24 h; 0 = TNF only, 100 = no-TNF cells | activation (protection from cell death), % at 10 µM | 220,000 compounds, 0.068% hits;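 active = activation, meaning protection from cell death, of at least 50% relative to plate controls; inactive = activation below 50%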;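 note: necroptosis triggered by 40 ng/mL TNF-alpha added together with compound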
L929 necroptosis: inhibitors of zVAD-triggered necroptosis, primary screen, L929 cells. viability rescue, % at 10 µM. L929 zVAD necroptosis rescue, ATP luminescence, 24 h; with zVAD 60 µM. 220,000 compounds, 0.38% hits. AID 1377, 2008;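 active = activation, scaled between plate controls, above about 75%, limit read from the data; inactive = activation under that limit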;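 note: 0% = zVAD with DMSO and 100% = DMSO alone without zVAD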
Dynein transport: inhibitors of GR-EGFP nuclear translocation, primary screen, dynein cargo transport inhibitor project, imaging, high-content, 3617.4 mouse cells; z-score, hits read low; 220,000 compounds, 0.47% hits; test concentration mostly 20 µM; stimulated with dexamethasone, 1 µM; hits give low values; AID 1381, 2008;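 active = plate z-score of nuclear minus cytoplasmic receptor signal below a set negative limit, without overly bright fluorescence or cell loss, cut at about -3.5 in these data, passing the limit was not always enough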;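 note: z-score of nuclear minus cytoplasmic ring GR-EGFP intensity difference per well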
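Buffer or medium: tet-free medium with charcoal-stripped serum / Also added: dexamethasone agonist, 1.0 µM final, for 30 min / Timing: induction 48 h, compound 1 h, agonist 30 min / Measured by: high-content fluorescence imaging after fixation / Read-out: nuclear-to-cytoplasmic GR-EGFP distribution per well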
HSV replic up: enhancers of HSV replication in host cells, fold increase, host cell viability | HSV replication augmentation in cells | 220,000 compounds, 0.005% hits | maximum fold increase; in the data active = maximum fold increase above about 1.5; tested in PC3 cells
Autophagy HCS: autophagy modulators in MEF cells, primary screen, imaging, high-content, MEF GFP-LC3; 190,000 compounds, 0.98% hits; AID 463193, 2010; calls only at 10 µM (by protocol); MEF GFP-LC3 puncta imaging; test concentration mostly 10 µM;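 active = percentage of spot-positive cells more than 3 SD above its plate mean, without a fluorescence outlier flag or 80% toxicity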;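 note: spot-positive cell cutoff set from DMSO-treated cells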
Furin inhibitor: human furin inhibitors, primary screen, biochemical, fluorescence intensity | 220,000 compounds, 0.061% hits | inhibition, % at 20 µM or 30 µM | P09958 | purified furin, fluorogenic substrate cleavage | AID 463115, 2010; in the data active = inhibition above about 25%
Target sequence (P09958 108-714 limits assumed): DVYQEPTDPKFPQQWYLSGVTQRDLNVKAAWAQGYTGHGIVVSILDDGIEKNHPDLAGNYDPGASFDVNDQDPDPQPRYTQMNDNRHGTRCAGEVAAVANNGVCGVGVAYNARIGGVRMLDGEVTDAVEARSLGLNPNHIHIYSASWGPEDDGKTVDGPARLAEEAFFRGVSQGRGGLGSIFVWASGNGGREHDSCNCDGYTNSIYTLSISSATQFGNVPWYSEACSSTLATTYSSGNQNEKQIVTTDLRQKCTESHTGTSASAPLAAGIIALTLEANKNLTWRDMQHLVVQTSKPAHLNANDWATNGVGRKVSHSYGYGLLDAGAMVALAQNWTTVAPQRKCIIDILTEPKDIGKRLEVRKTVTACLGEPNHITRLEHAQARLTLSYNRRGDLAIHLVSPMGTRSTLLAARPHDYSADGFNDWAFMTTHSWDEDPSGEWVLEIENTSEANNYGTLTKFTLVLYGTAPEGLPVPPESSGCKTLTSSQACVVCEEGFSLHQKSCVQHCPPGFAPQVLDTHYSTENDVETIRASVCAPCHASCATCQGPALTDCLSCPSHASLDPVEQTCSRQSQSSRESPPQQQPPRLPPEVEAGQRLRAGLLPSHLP
zVAD death conf: inhibitors of zVAD-triggered necroptosis in L929, confirmation, L929 cells, duplicate runs. L929 zVAD-induced necroptosis rescue, ATP luminescence, 24 h. 760 compounds, 16% hits. activation (protection from necroptosis), % at 10 µM. shares compounds with L929 necroptosis. AID 463117, 2010;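 active = mean protection from necroptosis of at least 50% over duplicate tests; inactive = mean protection below 50%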;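 note: 0% = cells with zVAD alone and 100% = vehicle cells without zVAD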
* = called active by the depositor; i = inactive; u = inconclusive; x = no result given; + = active, no number. Rows were chosen to be rich in hits. Some 1.8% of all compounds tested hit in one or more screens of this group.

SMILES	TNF necrop inh	L929 necroptosis	Dynein transport	HSV replic up	Autophagy HCS	Furin inhibitor	zVAD death conf
CCCCCCNC(=O)N[C@H](C(=O)NCCC[C@H]1CN2C(=NC[C@H]2C)N1CCC(c1ccccc1)c1ccccc1)C(C)O (stereo not given in full)	0	0	-1.1	x	x	-24	x
O=C(CSc1nnc(NC2CCCCC2)s1)Nc1ccc2c(c1)C(=O)c1ccccc1C2=O	12	80*	0.22	i	i	-28	90*
CC(C)(C)C(=O)NCC12C=CC(O1)C1C(=O)N(c3ccccc3)C(=O)C12 (stereo not given)	4	-1	1.6	i	i	5	x
CC(C)Cn1c(C(C)C)nc([N+](=O)[O-])c1Sc1ccc(Cl)cn1	-6	0	-0.013	i	i	4	x
CCOc1cc(C=O)ccc1OCC(N)=O	0	24	-0.28	i	i	-20	x
O=c1cc(-c2cccnc2)oc2c1ccc1ccccc12	-11	75*	-0.94	i	x	-26	2
CCOC(=O)c1ccc2[nH]c3c(c2c1)CCCC3O (stereo not given)	7	76*	-0.49	i	i	-27	41
CC(C)(C)OC(=O)N[C@@H](Cc1ccccc1)c1nnc(S(=O)(=O)Cc2cccc(F)c2)o1	-14	0	-0.99	i	i	-7	x
CCN(CC)C(=O)c1sc2nc(-c3cccs3)cc(-c3cccs3)c2c1N	-2	1	0.95	i	x	-9	x
COc1cc(/C=C2\Oc3cc(O)ccc3C2=O)ccc1O	-3	76*	-0.84	u	x	-14	27
CCc1ccc(S(=O)(=O)/N=C2/C=C(Sc3ncn[nH]3)C(=O)c3ccccc32)cc1	-7	2	-6.7*	x	i	-4	x
O=[N+]([O-])c1cc(-c2nnc(Nc3ccccc3)c3ccccc23)ccc1N1CCOCC1	1	98*	-0.65	i	i	-14	36
CC(C)(C)SCCNC(=O)CSCc1ccc([N+](=O)[O-])cc1	1	0	-0.47	x	i	-17	x
Cc1ccccc1C(=O)NC(=S)Nc1ccc2[nH]c(=O)[nH]c2c1	0	76*	-0.25	i	i	-15	3
O=C(C1=NNCC1c1ccccc1)C1CO1 (stereo not given)	91*	99*	0.12	i	i	-4	90*
O=C(COC(=O)CCc1ccc(S(=O)(=O)N2CCOCC2)cc1)NCc1ccc(Cl)cc1	1	1	2.2	i	i	-17	x
Cc1sc(NC(=O)Nc2ccccc2)c(C(N)=O)c1C	1	77*	1.4	i	i	-15	1
Cc1nc2c(ccc3nc(NC(=O)C4CC4)sc32)s1	1	80*	-0.18	i	i	-31	18
COCCOC(=O)c1[nH]c2c(c1C)C(=O)CC(c1ccc(F)cc1)C2 (stereo not given)	-7	2	0.67	i	i	-19	x
CCc1ccc(S(=O)(=O)/N=C2\C=CC(=O)c3ccccc32)cc1	-1	3	-1.9	i	i	-29	x
Cc1cc(NC(=O)c2cccc(Oc3ccccc3)c2)n[nH]1	13	78*	0.28	i	i	-15	5
CCCC(=O)Nc1nc2ccc3nc(C)sc3c2s1	5	91*	-0.027	i	i	-11	0
Cc1ccnc(NC(=O)Nc2ccc3c(c2)OCO3)c1	1	85*	0.28	i	i	-19	2
CC(C)(C)c1ccc(C(=O)Nc2ccc(S(N)(=O)=O)cc2)cc1	0	83*	0.68	i	x	-9	34
Cc1nc2cc(NC(=O)Nc3ccc(Br)cc3)ccc2o1	1	80*	-0.19	i	i	-13	1
SMILES	TNF necrop inh	L929 necroptosis	Dynein transport	HSV replic up	Autophagy HCS	Furin inhibitor	zVAD death conf
COC(=O)c1ccc(-c2ccc(/C=N/NC(=O)Cc3nnc(N)s3)o2)cc1	0	0	0.38	i	x	-13	x
CC(C)Cc1cc(C(=O)N2CCC(N3CCC(C(=O)NC4CC4)CC3)CC2)n[nH]1	1	1	-0.5	i	i	-11	x
N#CC(C#N)=C1C(=O)N(CCN2CCCCC2)c2ccccc21	-28	90*	-1.4	i	x	-21	35
CCC(C)N1C(=O)/C(=C/c2c(NCCCOC(C)C)nc3c(C)cccn3c2=O)SC1=S (stereo not given)	0	0	-7.4	u	u	-5	x
Oc1ccccc1N=Cc1c(O)ccc2oc3c(c12)CCCC3	-22	75*	1	i	x	-5	2
Cc1ccc(/C=N\Nc2nc3ccc(Cl)cc3[nH]2)o1	9	86*	-0.49	i	i	-6	78*
Cc1ccc(N2C(=O)[C@@H]3C(C(=O)C(c4ccccc4)c4ccccc4)=NN[C@@H]3C2=O)cc1	0	1	-1.8	i	i	-14	x
COc1ccc(-c2[nH]n(-c3ccc([N+](=O)[O-])cc3)c(=O)c2C=NCc2ccc(F)cc2)cc1	2	1	0.17	i	+	-2	x
CNC(=S)N/N=C(\C)c1ccc(N2CCOCC2)cc1	-1	1	-0.52	i	i	7	x
Cc1ccc(CSCCNS(=O)(=O)c2ccc(C)cc2)cc1	2	1	-0.13	i	i	-2	x
Cn1ncc(N=Cc2c(O)ccc3ccccc23)c1C(=O)Nc1cccc(Cl)c1	-8	3	-0.06	i	+	-22	x
Cc1c(NC(=O)Nc2ccc(Cl)cc2)c(=O)n(-c2ccccc2)n1C	1	0	-1.4	i	i	-15	x
CCn1c(COc2cccc(C)c2C)nnc1SCC(=O)Nc1cc(C)on1	2	1	-0.38	i	i	-9	x
NS(=O)(=O)c1ccc(NC(=O)c2ccc(-c3ccccc3)cc2)cc1	2	2	0.24	i	i	8	x
CC(=O)Nc1cccc(/C(C)=N/Nc2nc3ccccc3s2)c1	13	78*	0.085	i	i	-20	11
CN(C)c1ccc(C(=O)NNC(=O)Nc2ccccc2)cc1	1	5	-0.91	i	i	-14	x
CCONC(=O)Nc1ccccc1	1	0	0.91	x	i	-26	x
C=CCC(CC=C)(NC(=O)c1cccc(C)c1)c1ccccc1	1	0	-0.038	i	i	-3	x
C(=N\Nc1nc2ccccc2[nH]1)/c1ccc2c(c1)OCCO2	3	82*	-0.45	i	x	-13	7
NC(=O)N=Nc1c(O)[nH]c2ccc([N+](=O)[O-])cc12	3	0	0.26	i	x	-5	x
Cc1ccc(NC(=O)COC(=O)c2ccc3c(c2)NC(=O)C2CCCN32)cc1C (stereo not given)	-4	90*	-0.52	i	i	-23	61*
COc1ccc(/C=N/Nc2nc3ccccc3o2)cc1O	18	86*	-0.64	i	i	-9	49

Screening data deposited in PubChem BioAssay by several laboratories.
